Activity calls are given as the source filed them. The calls are words filed in the database; no cut-off is given here.

The subject of data set [1] is Caco-2. Description: Antiproliferative activity against human Caco2 cells assessed as reduction in cell viability incubated for 48 hrs by MTT assay. Conditions: Caco-2, 48 h. Type of data set: functional, cell-based. An outline of the steps:
(§1)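 Growth inhibition was read at 24, 48 and 72 h in U-2OS, Caco-2 and IMR-32 cells. EC50 values are the mean of n = 3 independent experiments ± SEM.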
(In general: Formazan colour is commonly taken as a measure of viable cells.)

A short description of data set [2]: Induction of NO production in PBS buffer at 0.1 mM measured for 1 to 24 hrs by Griess method. Type of data set: functional. An outline of the steps: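 Compound at 0.1 mM in 50 mM phosphate buffer, pH 7.4, incubated at 37 °C without l-cysteine. Released NO was measured as nitrite by the Griess method and given as % of the initial compound concentration at 1, 5 and 24 h. Values are the average of three independent experiments.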
(Griess reagent forms a coloured azo dye with nitrite.)

Data set [3] has as its system Caco-2. Description: Antiproliferative activity against human Caco2 cells assessed as reduction in cell viability incubated for 72 hrs by MTT assay. Conditions: Caco-2, 72 h. Type of data set: functional, cell-based. An outline of the steps: as §1
The nature of data set [4]: Chemical stability of compound in HEPES assessed as compound hydrolysis at 500 ug/ml measured upto 24 hrs by HPLC-UV/MS analysis. Type of data set: physicochemical.
Data set [5] concerns IMR-32. As to the kind of experiment: Antiproliferative activity against human IMR32 cells assessed as reduction in cell viability incubated for 24 hrs by MTT assay. Type of data set: functional, cell-based. Conditions: IMR-32, 24 h. The procedure, abridged:
as §1

Data set [6] deals with U2OS. Description: Antiproliferative activity against human U2OS cells assessed as reduction in cell viability incubated for 48 hrs by MTT assay. Type of data set: functional, cell-based. The procedure, abridged: as §1
Data set [7] is described as follows: Chemical stability of compound in DMSO assessed as compound hydrolysis at 500 ug/ml measured upto 24 hrs by HPLC-UV/MS analysis. Type of data set: physicochemical.
The subject of data set [8] is IMR-32. As to the kind of experiment: Antiproliferative activity against human IMR32 cells assessed as reduction in cell viability incubated for 48 hrs by MTT assay. Type of data set: functional, cell-based. Conditions: IMR-32, 48 h. The procedure, abridged:
as §1

Data set [9] in a line: Stability of compound in human plasma assessed as compound hydrolysis at 500 ug/ml measured upto 24 hrs by HPLC-UV/MS analysis. Type of data set: ADME, cell-free.
Data set [10] is described as follows: Induction of NO production in PBS buffer at 0.1 mM in presence of L-cysteine measured for 1 to 24 hrs by Griess method. Type of data set: functional. The procedure, abridged: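 Griess assay for NO release: each compound at 0.1 mM in 50 mM phosphate buffer, pH 7.4, at 37 °C, with l-cysteine at 0.5 mM and at 5 mM. Nitrite yield is given as % of the initial compound concentration at 1 h, 5 h and 24 h. Values are the average of three independent experiments.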

Data set [11] has as its system U2OS. Description: Antiproliferative activity against human U2OS cells assessed as reduction in cell viability incubated for 72 hrs by MTT assay. Type of data set: functional, cell-based. An outline of the steps: as §1
Data set [12] deals with Caco-2. As to the kind of experiment: Antiproliferative activity against human Caco2 cells assessed as reduction in cell viability incubated for 24 hrs by MTT assay. Type of data set: functional, cell-based. Conditions: Caco-2, 24 h. An outline of the steps: as §1
The subject of data set [13] is IMR-32. As to the kind of experiment: Antiproliferative activity against human IMR32 cells assessed as reduction in cell viability incubated for 72 hrs by MTT assay. Type of data set: functional, cell-based. Conditions: IMR-32, 72 h. An outline of the steps: as §1
Data set [14] relates to U2OS. Description: Antiproliferative activity against human U2OS cells assessed as reduction in cell viability incubated for 24 hrs by MTT assay. Type of data set: functional, cell-based. The procedure, abridged:
as §1

Take `CC(C)[C@@H]1NC(=O)[C@]2(C)CSC(=N2)c2csc(n2)CNC(=O)C[C@@H](/C=C/CCSC(=O)CCC(CO[N+](=O)[O-])O[N+](=O)[O-])OC1=O` (some centres not stated): the EC50 in [1] was 0.00562 µM; in data set [3] it was 0.00447 µM; in [5], 0.0295 µM; in [6], 0.741 µM; in data set [8], 0.0617 µM; in [11], 1 µM. The EC50 in data set [12] is 9.12 µM; in [13] it was 0.0501 µM; in [14], 0.468 µM. The result in data set [2] and in [10] was Active. For the same molecule, the Stability entry in data set [4], in data set [7] and in data set [9] was “Stable” throughout.

With `CCCCCCCC(=O)SCC/C=C/[C@@H]1CC(=O)NCc2nc(cs2)C2=N[C@@](C)(CS2)C(=O)N[C@@H](C(C)C)C(=O)O1` [LARGAZOLE], the EC50 is 0.759 µM in data set [1]; 0.0145 µM in [3]; 0.0347 µM in data set [5]; 0.372 µM in data set [6]; 0.0302 µM in data set [8]; 0.331 µM in data set [11]. Also, the results for the EC50 in [12], in data set [13] and in data set [14] were > 10000 µM, 0.0123 µM and 20.4 µM, respectively.

For the molecule `CC(C)[C@@H]1NC(=O)[C@]2(C)CSC(=N2)c2csc(n2)CNC(=O)C[C@@H](/C=C/CCSC(=O)CCCCO[N+](=O)[O-])OC1=O`, the EC50 is 0.038 µM in [1]; 0.00813 µM in data set [3]; 0.0151 µM in data set [5]; 0.309 µM in data set [6]; 0.0195 µM in [8]; 0.17 µM in [11]. Besides, the EC50 in data set [12] was 11.2 µM; in [13] it was 0.012 µM; in [14] it was 1.95 µM. In addition, the outcome in data set [2] and in data set [10] was Active. In addition, the Stability result in data set [4], in data set [7] and in [9] was “Stable” throughout.

Usually EC50 stands for the concentration giving half of the maximal effect.

(Values after ChEMBL document CHEMBL4613302, “Synthesis and Antiproliferative Activity of Nitric Oxide-Donor Largazole Prodrugs” (ACS Med Chem Lett, 2020).)
